Measurements from ChEMBL document CHEMBL1157766, “Neolignans and glycosides from the stem bark of Illicium difengpi” (J Nat Prod, 2010).
The source made the active and inactive calls. The rule behind the calls is not given here.

Key:
[1] = Antiinflammatory activity in rat PMNC assessed as inhibition of platelet activating factor-induced beta-glucuronidase release preincubated for 15 mins at 37 degC; format: functional
Procedure, shortened: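 Rat polymorphonuclear leukocytes (2.5 × 10^6 cells/mL) preincubated with sample (diluted from 0.1 M DMSO stock to 10^-3 M) at 37 °C for 15 min. Cytochalasin B added for 5 min, then PAF for 5 min, stopped on ice. Supernatant β-glucuronidase measured with 2.5 mM phenolphthalein glucuronic acid in 0.1 M HOAc, 37 °C, 18 h. NaOH stop, A550; inhibitory ratio versus PAF and control.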

[2] = Antioxidant activity in liver microsomes assessed as inhibition of Fe(2+)-Cys system-induced lipid peroxidation preincubated for 15 mins at 37 degC; format: functional, Microsome; conditions: for inhibition: Microsome
Procedure, shortened: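 Sample with liver microsome suspension and 0.2 µM cysteine in 0.1 M PBS pH 7.4, 37 °C, 15 min. Peroxidation started with 50 µM FeSO4 and stopped with 20% TFA. Supernatant heated with 0.67% thiobarbituric acid in boiling water for 10 min, then A532 read. Inhibitory ratio calculated from absorbances.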

SMILES | IC50 [1] [µM] | IC50 [2] [µM] | inhibition [2]
C=CCc1cc(OC)c(O[C@@H](CO)[C@H](O)c2cc(OC)c(O)c(OC)c2)c(OC)c1 | 24.4 | 42.3 | –
COc1cc([C@H](O)[C@@H](CO)Oc2c(OC)cc(CCCO)cc2OC)ccc1OC(CO)CO | 1.62 | – | inactive
C[C@@H]1O[C@@H](OC[C@H]2O[C@@H](Oc3cc4c(cc3O)OCO4)[C@H](O)[C@@H](O)[C@@H]2O)C(O)[C@H](O)[C@H]1O (single isomer, unassigned) | > 50 | – | inactive
COc1cc(O[C@@H]2O[C@H](CO[C@@H]3O[C@@H](C)[C@H](O)[C@@H](O)C3O)[C@@H](O)[C@H](O)[C@H]2O)cc(O)c1OC (single isomer, unassigned) | 7.66 | – | inactive
COc1cc(CCCO)cc2c1O[C@H](C1=C[C@H](O)[C@H](O)CC1)[C@H]2CO [DIFENGPIOL A] | > 50 | – | inactive
COc1cc(CCCO)cc2c1O[C@H]([C@]1(O)CC[C@H](OC)[C@@H](O)C1)[C@H]2CO [DIFENGPIOL B] | > 50 | – | inactive
C[C@@H]1C(=O)O[C@H]2[C@H](O)[C@@]34[C@H]5C[C@@H](C(C)(C)C)[C@]36[C@@H](OC(=O)[C@@H]6O)O[C@@]4(C(=O)O5)[C@@]12O [GINKOLIDE B] | 2.35 | – | –
COc1cc(/C=C/CO)cc(OC)c1OC(=O)/C=C/c1ccccc1 [NEODIFENGPIN] | > 50 | – | inactive
